In ChEMBL document CHEMBL1121809, “Cyclic guanidines. 14. Imidazo[1,2-a]thienopyrimidin-2-one derivatives as blood platelet aggregation inhibitors” (J Med Chem, 1981):

Experiments:
Rattus norvegicus [1] = species on record: Rattus norvegicus; assay: In vitro inhibition of collagen-induced blood platelet aggregation; assay type: functional
In short: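 Rat PRP (about 5 × 10⁵ platelets/μL) was preincubated with compound added in saline or MeOH. Aggregation was started with bovine tendon collagen suspension in Tris buffer (absorbance 0.270 at 420 nm; lag 2–3 min). Read at 30 °C, 1100 rpm, as initial maximal rate ΔA/min. EC50 is the concentration giving 50% inhibition.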

Rattus norvegicus [2] = species on record: Rattus norvegicus; assay: In vitro inhibition of ADP-induced blood platelet aggregation; assay type: functional
In short: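 Rat carotid citrated blood was spun at 230g for 7 min to give PRP, adjusted with PPP to about 5 × 10⁵ platelets/μL. Compound in saline or MeOH was added before 10 μM ADP in Tris-HCl/NaCl pH 7.4 with CaCl₂. Aggregation was read at 30 °C, 1100 rpm, as maximal ΔA. EC50 is the concentration giving 50% inhibition.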

Rattus norvegicus [3] = assay: Ex vivo inhibition of collagen-induced blood platelet aggregation in rat was measured 2 hr after administration of vehical alone; assay type: functional
In short: (§1)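 Overnight-fasted rats were dosed orally at (50 mg/10 mL)/kg in 0.5% Tween 80; controls got vehicle at 10 mL/kg. PRP was made from carotid citrated blood 2 h later under pentobarbital. Collagen suspension (absorbance 0.270 at 420 nm) drove aggregation at 30 °C, 1100 rpm. Read-out was the initial maximal rate of absorbance fall (ΔA/min). Inhibition percent is versus controls; 5–7 rats, mean ± SD.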

Rattus norvegicus [4] = assay: (§2) Ex vivo inhibition of collagen-induced blood platelet aggregation in rat was measured 2 hr after oral administration of 50 mg/kg; assay type: functional; set-up: scale not given here; in short: as §1
Rattus norvegicus [5] = species on record: Rattus norvegicus; assay: Inhibition of collagen-induced blood platelet aggregation in rat after 3 hrs; assay type: functional
In short: (§3)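 Fasted rats received one oral 50 mg/kg dose in 0.5% Tween 80, and PRP was prepared 3, 6 or 24 h later; vehicle controls were bled at 3 h. Collagen-induced aggregation was read as initial maximal rate ΔA/min at 30 °C. Percent inhibition is versus controls; 5–7 animals, mean ± SD.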

Rattus norvegicus [6] = species on record: Rattus norvegicus; assay: Inhibition of collagen-induced blood platelet aggregation in rat after 24 hr; assay type: functional; in short: as §3
Rattus norvegicus [7] = assay: as §2; assay type: functional; in short: as §1
Rattus norvegicus [8] = species on record: Rattus norvegicus; assay: Inhibition of ADP-induced blood platelet aggregation in rat after 6 hr; assay type: functional
In short: (§4)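 This is an ex vivo time course after a single oral 50 mg/kg dose in 0.5% Tween 80 to fasted rats, with PRP made at 3, 6 or 24 h; controls got vehicle 3 h before blood collection. ADP (10 μM) aggregation was read as extent ΔA at 30 °C. Percent inhibition is versus controls; 5–7 animals, mean ± SD.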

Rattus norvegicus [9] = species on record: Rattus norvegicus; assay: Inhibition of collagen-induced blood platelet aggregation in rat after 6 hrs; assay type: functional; in short: as §3
Rattus norvegicus [10] = species on record: Rattus norvegicus; assay: Inhibition of ADP-induced blood platelet aggregation in rat after 3 hr; assay type: functional; in short: as §4
Rattus norvegicus [11] = species on record: Rattus norvegicus; assay: Inhibition of ADP-induced blood platelet aggregation in rat after 24 hr; assay type: functional; in short: as §4
Rattus norvegicus [12] = assay: Effect on systolic blood pressure in rat after an oral dose at 50 mg/kg (3h after dose); assay type: functional, Artery
In short: (§5)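 Male Wistar-Imamichi rats, 250 g, were given the compound orally at (50 mg/7.5 mL)/kg as a suspension in 0.5% CMC or 0.5% Tween 80. Systolic pressure and heart rate were taken by tail-cuff after prewarming at 55–60 °C for 3 min, before dosing and at set times after. Five rats per group, mean ± SD. Pressure is reported as decrease and heart rate as percent change.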

Rattus norvegicus [13] = assay: Effect on heart rate in rat after an oral dose at 50 mg/kg (1h after dose); assay type: functional; in short: as §5
Rattus norvegicus [14] = assay: Effect on systolic blood pressure in rat after an oral dose at 50 mg/kg (5h after dose); assay type: functional, Artery; in short: as §5
Rattus norvegicus [15] = assay: Effect of compound on heart rate in rat after an oral dose at 50 mg/kg; assay type: functional; in short: as §5
Rattus norvegicus [16] = assay: Effect on heart rate in rat after an oral dose at 50 mg/kg (4h after dose); assay type: functional; in short: as §5
Rattus norvegicus [17] = assay: Effect on systolic blood pressure in rat after an oral dose at 50 mg/kg; assay type: functional, Artery; in short: as §5
Rattus norvegicus [18] = assay: Effect on heart rate in rat after an oral dose at 50 mg/kg (3h after dose); assay type: functional; in short: as §5
Rattus norvegicus [19] = assay: Effect on systolic blood pressure in rat after an oral dose at 50 mg/kg (1h after dose); assay type: functional, Artery; in short: as §5

EC50 (Rattus norvegicus [1]) [nM]	EC50 (Rattus norvegicus [2]) [µM]	Structure (SMILES)	Delta A/min (Rattus norvegicus [3])	Delta A/min (Rattus norvegicus [4])	Delta A/min (Rattus norvegicus [7])	further results
180	0.53	CC1CCCc2c1sc1c2CN2CC(=O)N=C2N1.Cl (stereo not given)			0	Delta A/min (Rattus norvegicus [5]): 0; Delta A/min (Rattus norvegicus [6]): 0.116; Delta A/min (Rattus norvegicus [8]): 0.079; Delta A/min (Rattus norvegicus [9]): 0.036; Delta A/min (Rattus norvegicus [10]): 0.053; Delta A/min (Rattus norvegicus [11]): 0.118
250	40	Cl.O=C1CN2Cc3c(sc4c3CCC4)N=C2N1			0.072 ΔA/min	
84000	250	Cl.O=C1CN2C=c3c4c(sc3=NC2=N1)CCCC4	0.183	0.047 ΔA/min		Delta A/min (Rattus norvegicus [5]): 0.068; Delta A/min (Rattus norvegicus [6]): 0.185; Delta A/min (Rattus norvegicus [9]): 0.195
60000	> 250	CCC1C(=O)NC2=Nc3sc4c(c3CN21)CCCC4 (stereo not given)				
12000	250	Cc1cc2c(s1)CN1CC(=O)NC1=N2.Cl	0.228	0.217 ΔA/min		
2200	4.2	Cl.O=C1CN2Cc3c(sc4c3CCC(OCc3ccccc3)C4)N=C2N1 (stereo not given)	0.117	42000		
10000	> 250	Cl.O=C1CN2Cc3sccc3N=C2N1	0.308	0.256 ΔA/min		
170	18	Cl.O=C1CN2Cc3c(sc4c3CCCCC4)N=C2N1			0.202 ΔA/min	
150	5.3	Cl.O=C1CN2Cc3c(sc4ccccc34)N=C2N1	0.183	0.092 ΔA/min		
200	32	CC1CCc2c(sc3c2CN2C(=N3)NC(=O)C2C)C1.Cl (stereo not given)	0.207	152000		
10000	230	Cc1cc2c(s1)N=C1NC(=O)C(C)N1C2 (stereo not given)				
29000	13.5	Cl.Cl.O=C1CN2Cc3c(sc4c3CCN(Cc3ccccc3)C4)N=C2N1	0.186	121000		
120	1.2	CCOC(=O)N1CCc2c(sc3c2CN2CC(=O)NC2=N3)C1.Cl	0.171	115000		Delta A/min (Rattus norvegicus [5]): 120000; Delta A/min (Rattus norvegicus [6]): 30000; Delta A/min (Rattus norvegicus [9]): 0.072
1200	12	CN(C(=O)CCCOc1ccc2[nH]c(=O)ccc2c1)C1CCCCC1 [CILOSTAMIDE]				Decrease in blood pressure (Rattus norvegicus [12]): -1; Change in heart rate (Rattus norvegicus [13]): 22%; Decrease in blood pressure (Rattus norvegicus [14]): -1; Change in heart rate (Rattus norvegicus [15]): 26%; Change in heart rate (Rattus norvegicus [16]): 21%; Initial blood pressure (Rattus norvegicus [17]): 125 mmHg; Change in heart rate (Rattus norvegicus [18]): 20%; Decrease in blood pressure (Rattus norvegicus [19]): 1
620	2	CC1CCc2c(sc3c2CN2CC(=O)NC2=N3)C1.Cl (stereo not given)	0.178	0		
4000	160	O=C1CN2Cc3c(sc4c3CCCC4Cc3ccccc3)N=C2N1 (stereo not given)				
30	3	CC1CCCc2c1sc1c2CN2C(=NC(=O)C2C)N1.Cl (stereo not given)	0.183	0.047 ΔA/min		
1600	34	O=C1CN2Cc3c(sc4c3COc3ccccc3-4)N=C2N1				
> 250000	> 250	CN1C(=O)CN2Cc3c(sc4c3CCCC4)N=C21				
100	2	Cl.O=C1CN2Cc3c(sc4c3CCC(O)C4)N=C2N1 (stereo not given)	0.117	2000		
190	2	CCCCCc1sc2c(c1C)CN1CC(=O)NC1=N2.Cl			0.002 ΔA/min	
900	19	Cl.O=C1CN2Cc3c(sc4c3CCc3ccccc3-4)N=C2N1	0.207	0.191 ΔA/min		
> 250000	> 250	CCCCC1C(=O)NC2=Nc3sc4c(c3CN21)CCCC4 (stereo not given)				
20000	120	Cl.O=C1CN2Cc3c(-c4ccccc4)csc3NC2=N1			0.198 ΔA/min	

The remaining lines, values behind:

Structure (SMILES)	EC50 (Rattus norvegicus [1]) [nM]	EC50 (Rattus norvegicus [2]) [µM]	Delta A/min (Rattus norvegicus [3])	Delta A/min (Rattus norvegicus [4])	Delta A/min (Rattus norvegicus [7])	further results
Cl.O=C1CN2Cc3c(sc4c3CCSC4)N=C2N1	540	2	0.178	0		
Cc1cc2c(s1)NC1=NC(=O)CN1C2.Cl	35000	125			0.162 ΔA/min	
O=C1CN2Cc3cscc3N=C2N1	90000	> 250				
O=C1CN2Cc3ccsc3N=C2N1	> 250000	> 250				
Cl.O=C1CN2Cc3c(sc4c3SCCC4)NC2=N1	160	1.2	0.171	0.125 ΔA/min		
Cc1csc2c1CN1CC(=O)NC1=N2.Cl	15000	19			0.188 ΔA/min	
Cc1scc2c1CN1CC(=O)NC1=N2.Cl	3500	17	0.29	0.198 ΔA/min		
CCCc1sc2c(c1C)CN1CC(=O)NC1=N2.Cl	80	0.58			0.09 ΔA/min	Delta A/min (Rattus norvegicus [5]): 0.09; Delta A/min (Rattus norvegicus [6]): 0.242; Delta A/min (Rattus norvegicus [8]): 0.154; Delta A/min (Rattus norvegicus [9]): 0.213; Delta A/min (Rattus norvegicus [10]): 0.128
Cc1sc2c(c1Cl)CN1CC(=O)NC1=N2.Cl	17000	36			0.28 ΔA/min	
Cc1sc2c(c1C)CN1C(=N2)NC(=O)C1C.Cl (stereo not given)	130	20	0.183	0.076 ΔA/min		
Cc1c(Cl)sc2c1CN1CC(=O)NC1=N2.Cl	1900	4.2			0.222 ΔA/min	Delta A/min (Rattus norvegicus [5]): 0.077; Delta A/min (Rattus norvegicus [6]): 0.166; Delta A/min (Rattus norvegicus [8]): 0.121; Delta A/min (Rattus norvegicus [9]): 0.166; Delta A/min (Rattus norvegicus [10]): 0.106; Delta A/min (Rattus norvegicus [11]): 0.122
CCCc1c(CC)sc2c1CN1CC(=O)NC1=N2.Cl	2200	3			0.008 ΔA/min	
Cc1sc2c(c1Cl)CN1C(=N2)NC(=O)C1C (stereo not given)	900	150				
CC(C)(C)C1CCc2c(sc3c2CN2CC(=O)NC2=N3)C1.Cl (stereo not given)	250	27	0.117	4000		
Cc1sc2c(c1C)CN1CC(=O)NC1=N2.Cl	1000	5			0.073 ΔA/min	Delta A/min (Rattus norvegicus [5]): 0.094; Delta A/min (Rattus norvegicus [6]): 0.164; Delta A/min (Rattus norvegicus [8]): 0.168; Delta A/min (Rattus norvegicus [9]): 0.153; Delta A/min (Rattus norvegicus [10]): 0.173; Delta A/min (Rattus norvegicus [11]): 0.168
Cl.O=C1CN2Cc3c(sc4c3CCOC4)N=C2N1	200	1.3	0.171	113000		
